Experimental findings from ChEMBL document CHEMBL4330062 (Eur J Med Chem, 2019) are described below.

Where a SMILES comes first, the peptide text is derived from it. Bridges are numbered along the chain shown (N, C = ends). The star is where a group is joined. NH(β-GlcNAc) = CC(=O)N[C@@H]1[C@@H](O)[C@H](O)[C@@H](CO)O[C@H]1N*; Valol = CC(C)[C@@H](CO)N*

For assay [1], the target named is T1, Somatostatin receptor type 4 (Homo sapiens, UniProt P31391). The assay can be described thus: Displacement of [125I]somatostatin-14 (Tyr11) from human SSTR4 expressed in African green monkey COS1 cell membranes after 2 hrs by scintillation counting method. In a few lines:
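Membranes from transiently transfected COS-1 cells (10 μg protein) incubated 2 h at room temperature in 10 mM Hepes pH 7.5 with 5 mM MgCl2, bacitracin, 0.5% BSA and ¹²⁵I-[Tyr¹¹]-somatostatin-14 (30,000 cpm), with unlabeled somatostatin-14 and test ligands at various concentrations. Bound radioactivity read by scintillation counting.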

The target in assay [2] is T2, Somatostatin receptor type 5 (Homo sapiens, UniProt P35346). The assay is described as follows: Displacement of [125I]somatostatin-14 (Tyr11) from human SSTR5 expressed in African green monkey COS1 cell membranes after 2 hrs by scintillation counting method. In a few lines: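 SSTR-5 gene cloned into pCMV6c and transfected into COS1 cells. Membrane preparation (20 μg protein) incubated 2 h at room temperature in Na⁺-free buffer: 10 mM HEPES, 1% BSA, 5 mM MgCl2, 1 mg/ml bacitracin, pH 7.45. Contained ~10 pM [¹²⁵I-Tyr¹¹]-somatostatin-14, either alone or with somatostatin-14 and test ligands at various concentrations.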

For assay [3], the species on record is Homo sapiens. The assay can be described thus: Selectivity ratio of Ki for human SSTR5 to Ki for human SSTR4.
The species entered for assay [4] is Homo sapiens. The assay can be described thus: Selectivity ratio of Ki for human SSTR4 to Ki for human SSTR5.
Assay [5] concerns the target T1, Somatostatin receptor type 4. The assay can be described thus: Inhibition of human SSTR4 by radioligand binding assay.
The target in assay [6] is T2, Somatostatin receptor type 5. The assay is described as follows: Inhibition of human SSTR5 by radioligand binding assay.

T1 sequence (P31391 whole entry): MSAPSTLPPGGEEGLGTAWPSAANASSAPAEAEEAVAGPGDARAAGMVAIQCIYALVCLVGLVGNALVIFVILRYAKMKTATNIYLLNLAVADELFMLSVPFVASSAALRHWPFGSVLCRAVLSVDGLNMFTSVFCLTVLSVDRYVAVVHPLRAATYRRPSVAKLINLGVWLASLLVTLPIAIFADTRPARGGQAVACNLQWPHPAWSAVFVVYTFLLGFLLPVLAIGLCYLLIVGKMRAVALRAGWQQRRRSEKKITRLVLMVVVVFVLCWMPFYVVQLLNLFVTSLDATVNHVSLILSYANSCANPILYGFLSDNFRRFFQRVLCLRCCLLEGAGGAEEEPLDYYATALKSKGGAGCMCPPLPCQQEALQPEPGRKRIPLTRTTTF
T2 sequence (P35346 whole entry): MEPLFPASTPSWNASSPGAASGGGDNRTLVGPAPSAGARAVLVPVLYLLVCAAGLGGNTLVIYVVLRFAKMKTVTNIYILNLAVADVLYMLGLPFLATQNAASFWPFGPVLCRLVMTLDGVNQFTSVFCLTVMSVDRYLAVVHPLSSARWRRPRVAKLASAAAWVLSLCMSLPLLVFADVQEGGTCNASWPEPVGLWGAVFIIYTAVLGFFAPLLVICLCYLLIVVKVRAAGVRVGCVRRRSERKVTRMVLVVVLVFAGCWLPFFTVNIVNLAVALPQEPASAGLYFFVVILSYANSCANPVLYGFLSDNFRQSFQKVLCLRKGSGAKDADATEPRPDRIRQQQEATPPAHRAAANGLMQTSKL

With `NCCCCN1CCCCCCOCc2cn(nn2)C[C@H]2O[C@H](CC1)[C@H](OCc1cccc3ccccc13)[C@@H](O)[C@H]2O`, the 50% inhibitory concentration (IC50) in assay [1] and in assay [2] was > 100 µM throughout. Moreover, the Ki in assay [1] and in assay [2] was > 100 µM in each case.
Take `NCCCCO[C@H]1[C@H](O)[C@H](OCc2ccccc2)COCCCc2cccc(O)c2C(=O)OC[C@@H]1NC(=O)Cc1c[nH]c2ccccc12`: the half-inhibitory concentration (IC50) (commonly the concentration at which inhibition is half-maximal) worked out at 1.2 µM in assay [1] and 3 µM in assay [2]. For the same compound, the inhibition constant (Ki) – broadly, the equilibrium dissociation constant of an inhibitor or competing ligand from its target – in assay [1] was 1.9 µM; in assay [2], 3.2 µM.
For `CC(=O)N[C@@H]1[C@@H](O)[C@H](O)[C@@H](CO)O[C@H]1NC(=O)C[C@@H]1NC(=O)[C@H](CCCCN)NC(=O)[C@H](Cc2c[nH]c3ccccc23)NC(=O)[C@H](Cc2ccccc2)NC(=O)[C@@H](NC(=O)[C@H](Cc2ccccc2)NC(C)=O)CSSC[C@@H](C(=O)N[C@H](CO)C(C)C)NC1=O` (Ac-FCFWKD(NH(β-GlcNAc))C-Valol; disulfide 2-7), the IC50 came out at 21 µM in assay [1] and 5.2 µM in assay [2]. Besides, the inhibition constant (Ki) in assay [1] was 20 µM; in assay [2], 3.4 µM.
The like results for `CC(C)CCO[C@@H]1[C@@H](O)[C@@H](O)[C@H]2Cn3cc(nn3)COCCCCCCN(CCc3c[nH]c4ccccc34)CC[C@H]1O2` were, in that order, 22 µM, 6.2 µM, 21 µM and 4.1 µM.
In the case of `NCCCCCOC[C@@H]1[C@@H](OCc2ccccc2)[C@H](OCc2ccccc2)[C@@H](OCc2ccccc2)CN1CCc1c[nH]c2ccccc12`, the Ratio Ki in assay [3] was 1.13.
On to `NCCCCC[C@@H]1[C@@H](OCc2ccccc2)[C@H](OCc2ccccc2)[C@@H](OCc2ccccc2)CN1Cc1cccc2ccccc12`, for which the Ratio Ki in assay [4] was determined as 1.46. Also, the Ki came out at 1.9 µM in assay [1] and 1.3 µM in assay [2].
Turning to `Cc1ccc(S[C@H]2O[C@H](CO)[C@@H](O)[C@H](OC/C=C/CN)[C@@H]2NC(=O)Cc2c[nH]c3ccccc23)cc1`, the IC50 in assay [1] stood at 2.2 µM; in assay [2], 5.9 µM. In addition, the inhibition constant (Ki) in assay [1] turned out to be 2.1 µM; in assay [2], 3.9 µM. Further, the Ratio Ki in assay [3] was 1.8.
Take `CC(=O)O[C@H]1[C@H](OC(C)=O)[C@@H](CCCCCN)N(Cc2cccc3ccccc23)C[C@@H]1OC(C)=O`: the Ratio Ki in assay [4] turned out to be 1.05. Moreover, the Ki was 5.4 µM in assay [1] and 5.1 µM in assay [2].
Turning to `Cc1ccc(S[C@H]2O[C@H](CO)[C@@H](O)[C@H](OCCCCN)[C@@H]2NC(=O)Cc2c[nH]c3ccccc23)cc1`, in assay [1], the IC50 came to 6.9 µM and the Ki amounted to 6.8 µM. In addition, in assay [2], the 50% inhibitory concentration (IC50) worked out at 18 µM and the Ki worked out at 12 µM. Also, the Ratio Ki in assay [3] was determined as 1.8.
Regarding `C[C@@H](O)[C@@H]1NC(=O)[C@H](CCCCN)NC(=O)[C@@H](Cc2c[nH]c3ccccc23)NC(=O)[C@H](Cc2ccccc2)NC(=O)[C@@H](NC(=O)[C@@H](Cc2ccccc2)NC(=O)CN2CCN(CC(=O)O)CCN(CC(=O)O)CCN(CC(=O)O)CC2)CSSC[C@@H](C(=O)N[C@H](CO)[C@@H](C)O)NC1=O`, the IC50 in assay [5] was 0.103 µM; in assay [6], > 1 µM.
As to `NCCCCO[C@@H]1[C@@H](O)[C@H](CO)OC(O)[C@@H]1NC(=O)Cc1c[nH]c2ccccc12` (stereo not given in full), the inhibition constant Ki in assay [1] and in assay [2] was > 100 µM throughout.
For the compound `CC(=O)N[C@@H](Cc1ccccc1)C(=O)N[C@@H](C)C(=O)N[C@@H](Cc1ccccc1)C(=O)N[C@@H](Cc1c[nH]c2ccccc12)C(=O)N[C@@H](CCCCN)C(=O)N[C@@H](CC(=O)O)C(=O)N[C@@H](C)C(=O)N[C@H](CO)C(C)C` (Ac-FAFWKDA-Valol), in assay [1], the IC50 was > 100 µM. The inhibitory constant (Ki) in assay [1] and in assay [2] was > 100 µM each time.
As to `NCCCCC[C@@H]1[C@@H](O)[C@H](O)[C@@H](O)CN1Cc1cccc2ccccc12`, the Ki in assay [1] is > 100 µM; in assay [2] it was 23 µM.
Regarding `NCCCCN1CCCCCOCc2cn(nn2)C[C@H]2O[C@H](CC1)[C@H](OCc1cccc3ccccc13)[C@@H](O)[C@H]2O`, in assay [1], the IC50 is > 100 µM and the Ki was > 100 µM. In addition, in assay [2], the IC50 was > 100 µM and the inhibition constant (Ki) is > 100 µM.
`NCCCCCOC[C@@H]1[C@@H](O)[C@H](O)[C@@H](O)CN1CCc1c[nH]c2ccccc12`: the Ki in assay [2] was > 100 µM.
`CC(=O)N[C@@H](Cc1ccccc1)C(=O)N[C@H]1CSSC[C@@H](C(=O)N[C@H](CO)C(C)C)NC(=O)[C@H](CC(=O)O)NC(=O)[C@H](CCCCN)NC(=O)[C@H](Cc2c[nH]c3ccccc23)NC(=O)[C@H](Cc2ccccc2)NC1=O` (Ac-FCFWKDC-Valol; disulfide 2-7): in assay [1], the IC50 is 7.4 µM and the inhibition constant Ki came out at 7.2 µM. Besides, in assay [2], the IC50 amounted to 16 µM and the affinity corresponds to a Ki of 10 µM.
In assay [1], `NC/C=C/CO[C@H]1[C@H](O)[C@H](OCc2ccccc2)COC/C=C/c2cccc(O)c2C(=O)OC[C@@H]1NC(=O)Cc1c[nH]c2ccccc12` registered a concentration for half-maximal inhibition (IC50) of 0.59 µM and a Ki of 0.58 µM. In assay [2], this compound came in with a half-maximal inhibitory concentration (IC50) of 1.6 µM and an inhibitory constant (Ki) of 1.1 µM.
